One block for each compound: values may come before it.
Key:
Type in all cases: functional
L1210 = assay: Growth inhibition of cultured L1210 mouse leukemia cells was determined; conditions: read-out: ID50 (the source's name)
Procedure, shortened: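 L1210 mouse leukemia cells in suspension in Eagle's MEM with 15% whole (non-dialyzed, non-heat-inactivated) fetal calf serum, antibiotics and 0.05 mM 2-mercaptoethanol, 37 °C, 5% CO2. Drugs in pH 7.4 phosphate buffer or Me2SO, generally 10^-7 to 10^-3 M. Coulter cell counts at 48 h; ID50 relative to untreated controls from dose–response curves, triplicate.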

B16 = assay: Growth inhibition of B16 mouse melanoma cells in culture was determined; conditions: read-out: ID50 (the source's name)
Procedure, shortened: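 B16 mouse melanoma monolayers in McCoy's 5A with 10% whole fetal calf serum, streptomycin and penicillin, 37 °C, 5% CO2. Drugs were dissolved in 0.05 M pH 7.4 potassium phosphate buffer or Me2SO and dosed at regularly spaced concentrations, generally 10^-7 to 10^-3 M. Cells were counted after 48 h; ID50 versus untreated controls was read from dose–response curves, triplicate.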

Mus musculus [1] = assay: Antitumor activity against L1210 leukemia in mice (Percent increase in life span.) at the dose of 390 mg/kg
Procedure, shortened: (§1)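 Male B6D2F1J mice, groups of 5–9, inoculated ip with 10^5 L1210 cells on day 0. Dosing starts day 1 on a qd×5 or q4d(2,6) schedule. Vehicles are sterile water, pH 7.4 0.05 M potassium phosphate buffer, or 0.4% Tween 80/0.5% CMC/0.9% benzyl alcohol/0.9% saline. %ILS = (T/C − 1)×100 from median survival. Weights taken days 1 and 7.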

Mus musculus [2] = assay: Antitumor activity against L1210 leukemia in mice (Percent increase in life span.) at the dose of 260 mg/kg; procedure, shortened: as §1
Mus musculus [3] = assay: Antitumor activity against L1210 leukemia in mice (Average 7-day weight change (%)) at the dose of 130 mg/kg
Procedure, shortened: (§2)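 Male B6D2F1J mice, groups of five to nine, inoculated ip with 10^5 L1210 cells on day 0. Drug treatment started day 1 on qd×5 or q4d(2,6) schedule. Vehicles: ara-C in sterile water; the n-butyl phosphate ester in 0.05 M pH 7.4 potassium phosphate buffer; others as suspensions in 0.4% Tween 80/0.5% low-density CMC/0.9% benzyl alcohol/0.9% saline. Mice weighed days 1 and 7; 7-day weight change given as g/mouse and %.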

Mus musculus [4] = assay: Antitumor activity against L1210 leukemia in mice (Percent increase in life span.) at the dose of 130 mg/kg; procedure, shortened: as §1
Mus musculus [5] = assay: Antitumor activity against L1210 leukemia in mice (Average 7-day weight change) at the dose of 390 mg/kg; procedure, shortened: as §2
Mus musculus [6] = assay: Antitumor activity against L1210 leukemia in mice (Average weight per mouse on day 1.) at the dose of 390 mg/kg
Procedure, shortened: (§3)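 Male B6D2F1J mice (5–9 per group) received 10^5 L1210 cells i.p. on day 0 and drug from day 1, given qd×5 or q4d(2,6). Vehicles were sterile water, 0.05 M potassium phosphate pH 7.4, or 0.4% Tween 80/0.5% CMC/0.9% benzyl alcohol/0.9% saline. Read-out is average body weight per mouse (g) on day 1.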

Mus musculus [7] = assay: Antitumor activity against L1210 leukemia in mice (Average 7-day weight change (%)) at the dose of 390 mg/kg; procedure, shortened: as §2
Mus musculus [8] = assay: Antitumor activity against L1210 leukemia in mice (Average 7-day weight change) at the dose of 130 mg/kg; procedure, shortened: as §2
Mus musculus [9] = assay: Antitumor activity against L1210 leukemia in mice (Average weight per mouse on day 1.) at the dose of 130 mg/kg; procedure, shortened: as §3
Mus musculus [10] = assay: Antitumor activity against L1210 leukemia in mice (Average 7-day weight change) at the dose of 260 mg/kg; procedure, shortened: as §2
Mus musculus [11] = assay: Antitumor activity against L1210 leukemia in mice (Average weight per mouse on day 1.) at the dose of 260 mg/kg; procedure, shortened: as §3
Mus musculus [12] = assay: Antitumor activity against L1210 leukemia in mice (Average 7-day weight change (%)) at the dose of 260 mg/kg; procedure, shortened: as §2
Mus musculus [13] = assay: Antitumor activity against L1210 leukemia in mice (Average weight per mouse on day 1.) at the dose of 267 mg/kg; procedure, shortened: as §3
Mus musculus [14] = assay: Antitumor activity against L1210 leukemia in mice (Average 7-day weight change (%)) at the dose of 267 mg/kg; procedure, shortened: as §2
Mus musculus [15] = assay: Antitumor activity against L1210 leukemia in mice (Average 7-day weight change) at the dose of 267 mg/kg; procedure, shortened: as §2
Mus musculus [16] = assay: Antitumor activity against L1210 leukemia in mice (Average 7-day weight change (%)) at the dose of 113 mg/kg; conditions: dose 133 mg/kg; in the assay text read “133 mg/kg” for “113 mg/kg”; procedure, shortened: as §2
Mus musculus [17] = assay: Antitumor activity against L1210 leukemia in mice (Average weight per mouse on day 1.) at the dose of 113 mg/kg; procedure, shortened: as §3
Mus musculus [18] = assay: Antitumor activity against L1210 leukemia in mice (Percent increase in life span.) at the dose of 200 mg/kg (mice surviving 20 or more days); procedure, shortened: as §1
Mus musculus [19] = assay: Antitumor activity against L1210 leukemia in mice (Percent increase in life span.) at the dose of 113 mg/kg; procedure, shortened: as §1
Mus musculus [20] = assay: Antitumor activity against L1210 leukemia in mice (Average 7-day weight change) at the dose of 200 mg/kg; procedure, shortened: as §2
Mus musculus [21] = assay: Antitumor activity against L1210 leukemia in mice (Average 7-day weight change) at the dose of 113 mg/kg; procedure, shortened: as §2
Mus musculus [22] = assay: Antitumor activity against L1210 leukemia in mice (Percent increase in life span.) at the dose of 267 mg/kg (mice surviving 20 or more days); procedure, shortened: as §1
Mus musculus [23] = assay: Antitumor activity against L1210 leukemia in mice (Average weight per mouse on day 1.) at the dose of 200 mg/kg; procedure, shortened: as §3
Mus musculus [24] = assay: Antitumor activity against L1210 leukemia in mice (Average 7-day weight change (%)) at the dose of 200 mg/kg; procedure, shortened: as §2
Mus musculus [25] = assay: Antitumor activity against L1210 leukemia in mice (Average 7-day weight change) at the dose of 230 mg/kg; procedure, shortened: as §2
Mus musculus [26] = assay: Antitumor activity against L1210 leukemia in mice (Average 7-day weight change (%)) at the dose of 230 mg/kg; procedure, shortened: as §2
Mus musculus [27] = assay: Antitumor activity against L1210 leukemia in mice (Average weight per mouse on day 1.) at the dose of 460 mg/kg; procedure, shortened: as §3
Mus musculus [28] = assay: Antitumor activity against L1210 leukemia in mice (Average 7-day weight change (%)) at the dose of 115 mg/kg; procedure, shortened: as §2
Mus musculus [29] = assay: Antitumor activity against L1210 leukemia in mice (Average 7-day weight change) at the dose of 460 mg/kg; procedure, shortened: as §2
Mus musculus [30] = assay: Antitumor activity against L1210 leukemia in mice (Average 7-day weight change (%)) at the dose of 460 mg/kg; procedure, shortened: as §2
Mus musculus [31] = assay: Antitumor activity against L1210 leukemia in mice (Average 7-day weight change) at the dose of 115 mg/kg; procedure, shortened: as §2
Mus musculus [32] = assay: Antitumor activity against L1210 leukemia in mice (Percent increase in life span.) at the dose of 115 mg/kg; procedure, shortened: as §1
Mus musculus [33] = assay: Antitumor activity against L1210 leukemia in mice (Average weight per mouse on day 1.) at the dose of 230 mg/kg; procedure, shortened: as §3
Mus musculus [34] = assay: Antitumor activity against L1210 leukemia in mice (Percent increase in life span.) at the dose of 230 mg/kg; procedure, shortened: as §1
Mus musculus [35] = assay: Antitumor activity against L1210 leukemia in mice (Percent increase in life span.) at the dose of 460 mg/kg (mice surviving 20 or more days); procedure, shortened: as §1
Mus musculus [36] = assay: Antitumor activity against L1210 leukemia in mice (Average weight per mouse on day 1.) at the dose of 115 mg/kg; procedure, shortened: as §3

- IC50 (L1210): 4 µM
- IC50 (B16): 70 µM
SMILES: CCOP(=O)(O)OC[C@H]1O[C@@H](n2ccc(N)nc2=O)[C@@H](O)[C@@H]1O

- IC50 (L1210): 11 µM
SMILES: CCCCCCCCCCCCCCCCOP(=O)(O)OC[C@H]1O[C@@H](n2ccc(N)nc2=O)[C@@H](O)[C@@H]1O

- IC50 (L1210): 0.65 µM
- IC50 (B16): 26 µM
SMILES: Nc1ccn([C@@H]2O[C@H](COP(=O)(O)OCC(O)CO)[C@@H](O)[C@@H]2O)c(=O)n1 (stereo partly drawn)

- IC50 (L1210): 11 µM
- IC50 (B16): 360 µM
SMILES: CCCCCCCCOP(=O)(O)OC[C@H]1O[C@@H](n2ccc(N)nc2=O)[C@@H](O)[C@@H]1O

- IC50 (L1210): 7.8 µM
SMILES: CCCCCCOP(=O)(O)OC[C@H]1O[C@@H](n2ccc(N)nc2=O)[C@@H](O)[C@@H]1O

Continued, compound first:

SMILES: CCCCCCCCCCCCCCCC(=O)O[C@H]1[C@@H]2Oc3nc(=N)ccn3[C@@H]2O[C@@H]1COP(=O)(O)OCCCC
- ILS at 390 mg/kg (Mus musculus [1]): 74%
- ILS at 260 mg/kg (Mus musculus [2]): 62%
- Weight change (Mus musculus [3]): 4%
- ILS at 130 mg/kg (Mus musculus [4]): 62%
- Weight change (Mus musculus [5]): -1.6 g mouse-1
- Average weight (Mus musculus [6]): 24.5 g mouse-1
- Weight change (Mus musculus [7]): -7%
- Weight change (Mus musculus [8]): 0.9 g mouse-1
- Average weight (Mus musculus [9]): 23 g mouse-1
- Weight change (Mus musculus [10]): 0.9 g mouse-1
- Average weight (Mus musculus [11]): 22.8 g mouse-1
- Weight change (Mus musculus [12]): 4%

SMILES: Nc1ccn([C@@H]2O[C@H](COP(=O)(O)OCC(O)COCc3ccccc3)[C@@H](O)[C@@H]2O)c(=O)n1 (stereo partly drawn)
- IC50 (L1210): 1 µM
- IC50 (B16): 25 µM

SMILES: CCCCCCCCCCCCCCCC(=O)O[C@H]1[C@@H]2Oc3nc(=N)ccn3[C@@H]2O[C@@H]1COP(=O)(O)OCCOCC
- Average weight (Mus musculus [13]): 24 g mouse-1
- Weight change (Mus musculus [14]): -16%
- Weight change (Mus musculus [15]): -3.6 g mouse-1
- Weight change (Mus musculus [16]): -11%
- Average weight (Mus musculus [17]): 24 g mouse-1
- ILS at 200 mg/kg (Mus musculus [18]): 137%
- ILS at 113 mg/kg (Mus musculus [19]): 112%
- Weight change (Mus musculus [20]): -4 g mouse-1
- Weight change (Mus musculus [21]): -2.6 g mouse-1
- ILS at 267 mg/kg (Mus musculus [22]): 150%
- Average weight (Mus musculus [23]): 24.4 g mouse-1
- Weight change (Mus musculus [24]): -16%

SMILES: Nc1ccn([C@@H]2O[C@H](COP(=O)(O)O)[C@@H](O)[C@H]2O)c(=O)n1
- IC50 (L1210): 0.35 µM
- IC50 (B16): 1.5 µM

SMILES: CCCCCCCCCCCCCCCC(=O)O[C@H]1[C@@H]2Oc3nc(=N)ccn3[C@@H]2O[C@@H]1COP(=O)(O)OCCCCCC
- Weight change (Mus musculus [25]): 1.8 g mouse-1
- Weight change (Mus musculus [26]): 8%
- Average weight (Mus musculus [27]): 19.8 g mouse-1
- Weight change (Mus musculus [28]): 10%
- Weight change (Mus musculus [29]): 2.8 g mouse-1
- Weight change (Mus musculus [30]): 14%
- Weight change (Mus musculus [31]): 2 g mouse-1
- ILS at 115 mg/kg (Mus musculus [32]): 25%
- Average weight (Mus musculus [33]): 22.2 g mouse-1
- ILS at 230 mg/kg (Mus musculus [34]): 37%
- ILS at 460 mg/kg (Mus musculus [35]): 75%
- Average weight (Mus musculus [36]): 20.6 g mouse-1

Source: ChEMBL document CHEMBL1122008, “Lipophilic 5'-(alkyl phosphate) esters of 1-beta-D-arabinofuranosylcytosine and its N4-acyl and 2,2'-anhydro-3'-O-acyl derivatives as potential prodrugs” (1982)
